# Assay outcomes as filed in PubChem BioAssay.
# A selection: hits, their analogues and other compounds. The true share with any hit is near 3%.
# Apaf1 inhib: inhibitors of human Apaf-1 apoptosome, primary screen, biochemical, DEVD-Rh110 fluorescence, uHTS; hit rate 0.71% among 330,000; inhibition, % at 20 µM; Apoptotic protease-activating factor 1 (Homo sapiens), O14727; reconstituted apoptosome caspase-3 activity; AID 489030, 2010; active = inhibition of at least 40% at 20 µM;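 note: plate controls were DMSO wells for no effect and DEVD-CHO caspase inhibitor wells for full effect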
#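 Material: reconstituted apoptosome with Apaf-1, cytochrome c, caspase-9, procaspase-3, dATP; medium: pH 7.5 Hepes buffer with CHAPS, BSA, DTT; also added: cytochrome c and DEVD-Rh110 substrate; timing: 30 min plus 50 min, RT; signal: Rh110 fluorescence intensity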
# SENP8 block-1: human SENP8 protease inhibitors, primary screen, biochemical, fluorescence, Nedd8 protein substrate, uHTS; inhibition, % at 20 µM; Sentrin-specific protease 8 (Homo sapiens), Q96LD8; AID 602440, 2012; recombinant SENP8; hit rate 0.64% among 360,000; in the data active = inhibition mostly above about 40%, no sharp cut-off; inactive = mostly below about 27%
# SENP6 inh: SENP6 protease inhibitors, primary screen, biochemical, luminescence, uHTS; Sentrin-specific protease 6 (Homo sapiens), Q9GZR1; hit rate 1.8% among 330,000; Recombinant SENP6 catalytic domain, aminoluciferin luminescence; AID 2599, 2010; inhibition, % at 10 µM;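 active = inhibition above about 50% at the single tested dose, limit read from the data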;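 note: plate controls were DMSO wells with enzyme for no effect and DMSO wells lacking enzyme for full effect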
# SENP8 block-2: SENP8 protease inhibitors, primary screen, biochemical, luminescence | Sentrin-specific protease 8 (Homo sapiens), Q96LD8 | purified SENP8, Z-RLRGG-aminoluciferin cleavage | inhibition, % at 10 µM | hit rate 1.2% among 330,000 | AID 2540, 2010; in the data active = inhibition above about 50%
# SENP7 inh: SENP7 protease inhibitors, primary screen, biochemical, luminescence, uHTS; inhibition, % at 5 µM; recombinant SENP7, Z-RLRGG-aminoluciferin luminescence, 40 min; hit rate 1.5% among 330,000; AID 434973, 2010;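 active = inhibition above about 50% at the single test dose, limit read from the data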;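 note: plate controls were DMSO with enzyme for no effect and no enzyme buffer wells for full effect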
# Target sequence (Q9BQF6 706-1050 limits assumed): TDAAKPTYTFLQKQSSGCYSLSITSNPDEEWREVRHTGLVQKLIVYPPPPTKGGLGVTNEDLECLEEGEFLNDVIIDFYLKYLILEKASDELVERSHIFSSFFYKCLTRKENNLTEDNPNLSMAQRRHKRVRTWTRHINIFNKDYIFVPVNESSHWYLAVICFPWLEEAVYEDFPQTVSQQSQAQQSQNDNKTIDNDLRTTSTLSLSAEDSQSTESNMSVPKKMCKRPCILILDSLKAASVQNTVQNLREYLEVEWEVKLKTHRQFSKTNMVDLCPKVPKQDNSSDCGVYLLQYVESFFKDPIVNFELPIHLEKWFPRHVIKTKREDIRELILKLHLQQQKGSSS
# UBC13 polyUb: UBC13 polyubiquitin chain formation inhibitors, primary screen, biochemical, TR-FRET, uHTS; Ubiquitin-conjugating enzyme E2 N (Homo sapiens), P61088; inhibition, % at 20 µM; hit rate 0.47% among 330,000; AID 485273, 2010; in the data active = inhibition above about 45%, passing the limit was not always enough
# Target sequence (P61088 whole entry, looked up): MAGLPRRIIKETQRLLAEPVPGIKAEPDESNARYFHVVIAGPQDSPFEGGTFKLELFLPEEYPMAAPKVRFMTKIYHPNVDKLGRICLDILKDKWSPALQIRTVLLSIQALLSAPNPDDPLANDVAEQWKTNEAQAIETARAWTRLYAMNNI
# SENP8 confirm: SENP8 protease inhibitors, retest, confirmation, biochemical, luminescence, single concentration. inhibition, % at 12.5 µM. hit rate 40% among 6,200. shares compounds with SENP7 inh. Recombinant SENP8, Z-RLRGG-aminoluciferin luminescence, 60 min;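 active = mean inhibition across replicates above about 50%, limit read from the data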
# SENP6 confirm: SENP6 protease inhibitors, confirmation, biochemical, luminescence, single concentration | shares compounds with SENP7 inh | recombinant SENP6, Z-RLRGG-aminoluciferin luminescence | inhibition, % at 12.5 µM | hit rate 58% among 6,200
# SENP7 confirm: SENP7 protease inhibitors, retest, confirmation, biochemical, luminescence, single concentration; inhibition, % at 12.5 µM; shares compounds with SENP7 inh; hit rate 69% among 6,200; recombinant SENP7, Z-RLRGG-aminoluciferin luminescence, 40 min; AID 488917, 2010
# Casp3 select: caspase-3 protease inhibitors, confirmation, selectivity assay for SENP inhibitor project, biochemical, single concentration; shares compounds with SENP7 inh; purified caspase-3, Z-DEVD-aminoluciferin luminescence, 60 min; inhibition, % at 12.5 µM; hit rate 60% among 6,200; AID 488918, 2010;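 active = mean inhibition above about 50%, limit read from the data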;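 note: plate controls were enzyme with DMSO for no effect and wells without caspase-3 for full effect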
# Target sequence (P42574 28-227 limits assumed): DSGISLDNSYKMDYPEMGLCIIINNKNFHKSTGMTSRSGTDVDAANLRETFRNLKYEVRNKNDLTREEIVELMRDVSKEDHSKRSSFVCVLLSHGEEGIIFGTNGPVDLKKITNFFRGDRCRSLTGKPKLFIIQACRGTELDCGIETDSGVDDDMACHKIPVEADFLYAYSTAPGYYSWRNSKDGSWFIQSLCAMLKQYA
# SENP luc ctr: counter-screen for SENP inhibitors: luminescence interference; shares compounds with SENP7 inh; Pre-incubated SENP8/Z-RLRGG-aminoluciferin, luciferase luminescence interference; inhibition, % at 12.5 µM; hit rate 39% among 6,200; AID 488919;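 active = mean inhibition above about 50% when retested at one dose, limit read from the data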;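 note: plate controls were DMSO wells with completed reaction for no effect and substrate without enzyme for full effect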
# Apaf-1 inh conf2: Apaf-1 inhibitors, single-dose retest, confirmation, biochemical, fluorescence, DEVD-Rh110, 20 µM. inhibition, % at 20 µM. shares compounds with Apaf1 inhib. hit rate 25% among 1,800. reconstituted apoptosome, caspase-3 DEVD-Rh110 fluorescence;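 active = mean inhibition of at least 40% at 20 µM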;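 note: plate controls were DMSO wells for no effect and DEVD-CHO caspase inhibitor control wells for full effect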
# Rh110 interf inh: Rh110 fluorescence interference by putative Apaf-1 inhibitors, confirmation, artefact control for Apaf-1 inhibitor project, biochemical, 20 µM. quenched caspase reaction. activation (fluorescence interference), % at 20 µM. AID 504615, 2011. 1,800 tested, under 10 active. shares compounds with Apaf1 inhib;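 active = signal rise of 40% or more at 20 µM, treated as a fluorescence artifact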
# Apaf1 inh interf: fluorescence interference of Apaf-1 inhibitor hits, dose response, artefact control for Apaf-1 inhibitor project; shares compounds with Apaf1 inhib; fluorescence interference counterscreen, Apaf-1 assay format; IC50, µM; 460 tested, under 10 active; call rule not given here
# Numbers without * were called inactive; / = not tested or not shown.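 Rule for the calls, unless noted: active = mean inhibition above about 50% in the one-dose retest (limit read from the data); inactive = the rest.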
SMILES,Apaf1 inhib,SENP8 block-1,SENP6 inh,SENP8 block-2,SENP7 inh,UBC13 polyUb,SENP8 confirm,SENP6 confirm,SENP7 confirm,Casp3 select,SENP luc ctr,Apaf-1 inh conf2,Rh110 interf inh,others
COC(=O)c1ccccc1NC(=O)c1cccnc1,1.7,10.3,17.7,5.0,-1.8,-6.5,/,/,/,/,/,/,/,
CN(C(=O)CSc1ncnc2sccc12)c1c(N)n(Cc2ccccc2)c(=O)[nH]c1=O,-12.6,11.0,-8.5,1.3,-2.9,6.8,/,/,/,/,/,/,/,
COc1ccc2c(c1)Cc1sc(NC(=O)c3ccco3)nc1-2,85.4*,-13.8,91.7*,88.0*,94.6*,-50.4,27.2,46.1,87.3*,63.7*,78.4*,55.5*,5.0,Apaf1 inh interf=>100
COc1ccc(C(C[N+](=O)[O-])c2c(C)[nH]n(-c3ccccc3)c2=O)cc1 (centres undefined),95.8*,84.3*,65.5*,48.1,60.8*,-70.2,18.5,59.8*,36.4,-0.5,-0.1,64.7*,8.8,Apaf1 inh interf=>100
CCOC(=O)c1c(C)[nH]c(C(=O)OC(C)C(=O)NC2CCCCC2C)c1C (centres undefined),-5.4,-2.6,-1.1,-3.1,1.8,8.3,/,/,/,/,/,/,/,
N#C/C(=N\Nc1ccc(S(=O)(=O)N2CCCCCC2)cc1)C(N)=S,8.6,31.2,-17.6,15.1,-6.9,-22.4,/,/,/,/,/,/,/,
CC[N+]1(C)CC2CCC(C)(C1)C2(C)C (centres undefined),/,4.7,/,/,/,/,/,/,/,/,/,/,/,
Nc1ccc2nn(-c3ccc(F)cc3)nc2c1,87.9*,-435.0,88.4*,83.9*,56.7*,-1.5,61.3*,75.6*,93.6*,71.8*,22.6,24.1,-3.5,
COc1cc([N+](=O)[O-])cc(/C=N/NC(=O)C(C)Nc2cccc3ccccc23)c1O (centres undefined),93.2*,-65.6,68.0*,45.6,12.0,-45.7,-3.9,-0.8,-6.2,4.2,3.7,21.3,0.2,
O=C(COc1ccccc1Cl)NNC(=O)c1ccc2nc[nH]c2c1,9.1,-11.3,-8.8,-1.5,3.9,4.4,/,/,/,/,/,/,/,
Cc1cc[n+](CC(=O)Nc2cccc(C)c2)cc1,-5.2,7.3,-4.6,-7.5,-3.2,-0.8,/,/,/,/,/,/,/,
Cc1[nH]n(-c2ccc([N+](=O)[O-])cc2)c(=O)c1/C=N/N1CCOCC1,44.5*,32.1,78.4*,44.2,57.6*,-7.1,-7.8,-5.3,16.9,36.1,39.8,-0.2,-2.1,
COc1cccc(C(c2c(C)[nH]n(-c3ccccc3)c2=O)c2c(C)[nH]n(-c3ccccc3)c2=O)c1O,94.4*,53.7*,56.8*,11.1,56.4*,-21.7,13.4,33.7,11.9,3.4,4.4,30.7,9.5,
O=c1[nH][nH]c2cc(=O)n(-c3ccc(Cl)cc3)nc12,-5.2,15.3,10.8,0.4,10.9,-22.1,/,/,/,/,/,/,/,
O=C(Oc1ccc2ccc(O)cc2c1)C1CCCCC1,9.1,-16.9,25.7,6.6,3.2,-1.7,/,/,/,/,/,/,/,
CN1c2cccc3cccc(c23)N(C)C1(C)C,45.5*,-320.5,72.5*,11.6,37.0,-16.6,-3.4,3.9,-3.6,-3.9,-4.8,13.5,-3.7,
O=C(c1ccco1)N1CCN(Cc2cc(=O)c(OCc3ccc([N+](=O)[O-])cc3)co2)CC1,4.7,6.8,-2.9,6.0,3.9,-1.2,/,/,/,/,/,/,/,
CN1CCN(c2ccc(-c3ccc4ccccc4n3)cc2)CC1,/,-419.7,/,/,/,/,/,/,/,/,/,/,/,
COc1cc(/C=C2/C(=O)N(c3cccc(Br)c3)N=C2C)cc(OC)c1O,82.2*,61.0*,-14.2,2.5,53.6*,-89.8,7.9,15.7,7.4,3.6,6.0,17.7,-1.2,
CCc1ccc(S(=O)(=O)Nc2cc(SCC(=O)O)c(O)c3ccccc23)cc1,71.3*,32.9,72.7*,28.1,30.3,-33.7,14.9,36.6,12.2,-0.2,8.0,29.3,4.4,
Cc1cccc(/C=N/NC(=O)C(C)Nc2cccc3ccccc23)n1 (centres undefined),90.9*,-19.7,87.7*,77.9*,-5.4,-104.2,-20.3,-5.5,0.4,-6.3,-2.7,20.2,10.2,
Cc1ccc(NC2=C(NCCO)C(=O)c3ccccc3C2=O)cc1,78.1*,-43.9,70.3*,47.0,35.6,-64.6,33.9,56.5*,22.0,16.4,2.5,61.2*,0.4,Apaf1 inh interf=>100
Oc1ccc(Br)cc1CNc1cccc2cccnc12,90.4*,-8.4,78.4*,79.9*,70.5*,-139.9,9.4,29.2,6.6,1.5,1.3,47.7*,8.0,Apaf1 inh interf=>100
O=C(c1ccccc1)c1coc2c1C(=O)c1ccccc1C2=O,63.6*,52.4*,84.9*,33.3,17.7,-47.5,22.7,74.9*,48.0,14.1,14.8,69.5*,6.5,Apaf1 inh interf=>100
CC1=NN(c2ccccc2)C(=O)/C1=C/c1cccc(C)c1,96.1*,69.7*,23.0,-1.5,52.4*,-56.7,2.0,15.7,-1.4,-1.6,-4.1,22.9,-0.8,
Cn1c(=O)c2cc(NCc3ccccc3)nnc2n(C)c1=O,93.8*,-82.8,80.8*,80.3*,4.6,-55.9,-3.0,-1.8,-4.6,-4.0,-7.7,7.1,0.5,
c1cc2c(cc1Nc1nc(-c3ccc4c(c3)OCO4)cs1)OCCO2,2.5,-207.6,-6.4,-6.3,11.4,-23.9,/,/,/,/,/,/,/,
